Data as given in ChEMBL document CHEMBL1144911, “Synthesis and biological evaluation of 5-substituted derivatives of the potent antiherpes agent (north)-methanocarbathymine” (J Med Chem, 2003).

How the values were obtained:
HFF [1] = assay: Concentration for HSV-1 plaque reduction (VPR) by 50% in HFF cells; type: functional, cell-based; conditions: Homo sapiens
HFF [2] = assay: Concentration for HSV-2 plaque reduction (VPR) by 50% in HFF cells; type: functional, cell-based; conditions: Homo sapiens
Human alphaherpesvirus 1 [3] = assay: Inhibitory concentration required to reduce HSV-1 induced cytopathogenic effect (CPE) by 50 % in HFF cells; type: functional, organism-based, herpes simplex virus; conditions: Human alphaherpesvirus 1, HFF
Human alphaherpesvirus 2 = assay: Inhibitory concentration required to reduce HSV-2 induced cytopathogenic effect (CPE) by 50 % in HFF cells; type: functional, organism-based; conditions: Human alphaherpesvirus 2, HFF
Human alphaherpesvirus 1 [4] = assay: (§1) Inhibitory concentration required to reduce HSV-1 induced cytopathogenic effect (CPE) in human skin fibroblast; type: functional, organism-based, herpes simplex virus
Homo sapiens [5] = species: Homo sapiens; assay: Inhibitory concentration required to reduce HSV-1 induced virus plaque reduction (VPR) in human skin fibroblast; type: functional, organism-based
Homo sapiens [6] = species: Homo sapiens; assay: Inhibitory concentration required to reduce HSV-2 induced cytopathogenic effect in human skin fibroblast; type: functional, organism-based
Homo sapiens [7] = species: Homo sapiens; assay: Inhibitory concentration required to reduce HSV-2 induced virus plaque reduction (VPR) in human skin fibroblast; type: functional, organism-based
Human alphaherpesvirus 3 [8] = assay: Antiviral activity against 07/1 strain of thymidine kinase negative (TK-) Varicella-Zoster Virus (VZV); type: functional, organism-based
Human alphaherpesvirus 3 [9] = assay: Antiviral activity against OKA strain of thymidine kinase positive(TK+) Varicella-Zoster Virus (VZV); type: functional, organism-based
Human alphaherpesvirus 3 [10] = assay: Minimum cytotoxic concentration that causes alterations of VZV infected Osteosarcoma cell morphology; type: functional
Human alphaherpesvirus 3 [11] = assay: Effective concentration against TK+ Varicella-Zoster Virus (VZV) OKA strain; type: functional, organism-based
Human alphaherpesvirus 3 [12] = assay: Effective concentration against TK+ Varicella-Zoster Virus (VZV)YS strain; type: functional, organism-based
Human alphaherpesvirus 3 [13] = assay: Effective concentration against TK- Varicella-Zoster Virus (VZV) 07/1 strain; type: functional, organism-based
Human alphaherpesvirus 3 [14] = assay: Effective concentration against TK- Varicella-Zoster Virus (VZV) YS/R strain; type: functional, organism-based
Human alphaherpesvirus 3 [15] = assay: Antiviral activity against YS strain of thymidine kinase positive(TK+) Varicella-Zoster Virus (VZV); type: functional, organism-based
Human alphaherpesvirus 3 [16] = assay: Antiviral activity against YS/R strain of thymidine kinase negative(TK-) Varicella-Zoster Virus (VZV); type: functional, organism-based
[17] = Cytotoxic concentration that produces 50% inhibition of cell growth.; type: functional
[18] = Minimum cytotoxic concentration that causes microscopically detectable alterations of cell morphology; type: functional
Human alphaherpesvirus 3 [19] = assay: Cytotoxic concentration that causes growth inhibition of VZV infected Osteosarcoma cells; type: functional
[20] = Catalytic rate constant was determined; type: ADME
HFF [21] = assay: Cytotoxic concentration for 50% inhibition of cell growth of HSV-1 infected HFF cells determined by CPE assay; type: functional; conditions: Homo sapiens
HFF [22] = assay: Cytotoxic concentration for 50% inhibition of cell growth of HSV-1 infected HFF cells determined by VPR assay; type: functional; conditions: Homo sapiens
HFF [23] = assay: Cytotoxic concentration for 50% inhibition of cell growth of HSV-2 infected HFF cells determined by CPE assay; type: functional; conditions: Homo sapiens
HFF [24] = assay: Cytotoxic concentration for 50% inhibition of cell growth of HSV-2 infected HFF cells determined by VPR assay; type: functional; conditions: Homo sapiens
In short: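 Run in virus-infected HFF cells within the plaque reduction assay set-up. […] The value was converted from μg/mL to μM.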

HFF [25] = assay: Concentration to reduce Cowpox virus plaque reduction (VPR) by 50% in HFF cells; type: functional, cell-based; conditions: Homo sapiens
HFF [26] = assay: Concentration to reduce vaccinia virus plaque reduction (VPR) by 50% in HFF cells; type: functional, cell-based; conditions: Homo sapiens
HFF [27] = assay: Inhibitory concentration for HSV-1 plaque reduction (VPR) by 50% in HFF cells; type: functional, cell-based; conditions: Homo sapiens
HFF [28] = assay: Inhibitory concentration for HSV-2 plaque reduction (VPR) by 50% in HFF cells; type: functional, cell-based; conditions: Homo sapiens
HFF [29] = assay: Inhibitory concentration to reduce Cowpox virus induced cytopathogenic effect by 50% in HFF cells; type: functional, cell-based; conditions: Homo sapiens
HFF [30] = assay: Inhibitory concentration to reduce vaccinia virus induced cytopathogenic effect by 50% in HFF cells; type: functional, cell-based; conditions: Homo sapiens
[31] = Inhibition constant against HSV-1 TK; type: functional, herpes simplex virus
Homo sapiens [32] = species: Homo sapiens; assay: as §1; type: functional, organism-based
Homo sapiens [33] = species: Homo sapiens; assay: Inhibitory concentration required to reduce cowpox virus induced cytopathogenic effect (CPE) in human skin fibroblast; type: functional, organism-based
Homo sapiens [34] = species: Homo sapiens; assay: Inhibitory concentration required to reduce cowpox virus induced virus plaque reduction (VPR) in human skin fibroblast; type: functional, organism-based
Homo sapiens [35] = species: Homo sapiens; assay: Inhibitory concentration required to reduce vaccinia virus induced virus plaque reduction (VPR) in human skin fibroblast; type: functional, organism-based
Homo sapiens [36] = species: Homo sapiens; assay: Cytotoxic concentration that produces 50% growth inhibition of human skin fibroblast in VPR assay; type: functional
[37] = Cytotoxic concentration against non transfected osteosarcoma cells non transfected (MG-63-hTK1); type: functional
In short: (§2)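 Osteosarcoma lines (143B-TK⁻ with 0.1 mg/mL 5-BrdU selection; MG-63-hTK1; 143B-TK⁺-HSV1-WT with HAT) grown in MEM/10% FCS. Seeded at 2 × 10³ (143B lines) or 1.5 × 10³ (MG-63) cells/well, exposed to five concentrations over 0.5–500 μM for 4.5 days at 37 °C/5% CO₂. XTT added for 9 h, A450 (ref 750 nm) read against untreated wells. Three independent series in triplicate.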

[38] = Cytotoxic concentration against osteosarcoma cells stably transfected with HSV-1 TK (143B-TK+-HSV-1-WT); type: functional; conditions: Human alphaherpesvirus 1; in short: as §2
[39] = Selectivity index calculated as CC50/EC50 in the VPR assay of HSV-1; type: functional
[40] = Selectivity index calculated as CC50/EC50 in the study of VPR assay of vaccinia virus; type: functional
[41] = Selectivity index calculated as CC50/EC50 in the study of cytopathogenic effect by HSV-1; type: functional
[42] = Selectivity index calculated as CC50/EC50 in the study of cytopathogenic effect by vaccinia virus; type: functional
Homo sapiens [43] = species: Homo sapiens; assay: Cytotoxic concentration that produces 50% growth inhibition of human skin fibroblast in CPE assay; type: functional
Homo sapiens [44] = species: Homo sapiens; assay: Inhibitory concentration required to reduce vaccinia virus induced cytopathogenic effect (CPE) in human skin fibroblast; type: functional, organism-based
[45] = test system: Thymidine kinase (Herpes simplex virus type 1); assay: Catalytic turnover constant against HSV-1 thymidine kinase
[46] = Cytotoxic concentration against HSV-1 TK- transfected osteosarcoma cells; type: functional; conditions: Human alphaherpesvirus 1; in short: as §2
[47] = Cytotoxic concentration against HSV-1 TK-transfected osteosarcoma cells; type: functional; conditions: Human alphaherpesvirus 1; in short: as §2
[48] = Inhibitory activity against HSV-1-TK transfected osteosarcoma cells; type: functional; in short: as §2

With `Nc1nc2c(ncn2COCCO)c(=O)[nH]1` [ACYCLOVIR] the EC50 (HFF [1]) was 1.1 µM, the EC50 (HFF [2]) was 1.68 µM and the EC50 (Human alphaherpesvirus 1 [3]) was 2.22 µM. It also gave an EC50 (Human alphaherpesvirus 2) of 10.2 µM, an EC50 (Human alphaherpesvirus 1 [4]) of 2.22 µM and an EC50 (Homo sapiens [5]) of 1.1 µM. The EC50 (Homo sapiens [6]) was 10.2 µM and the EC50 (Homo sapiens [7]) was 1.68 µM.
In the case of `O=c1[nH]c(=O)n([C@H]2C[C@H](O)[C@@H](CO)O2)cc1/C=C/Br` [BRIVUDINE], the EC50 (Human alphaherpesvirus 3 [8]) is reported as > 150 µM, the EC50 (Human alphaherpesvirus 3 [9]) is reported as 0.005 µM and the MCC (Human alphaherpesvirus 3 [10]) is reported as > 150 µM. The EC50 (Human alphaherpesvirus 3 [11]) was 0.005 µM, the EC50 (Human alphaherpesvirus 3 [12]) was 0.008 µM and the EC50 (Human alphaherpesvirus 3 [13]) was > 150 µM. For the same compound, the EC50 (Human alphaherpesvirus 3 [14]) was > 150 µM, the EC50 (Human alphaherpesvirus 3 [15]) was 0.008 µM and the EC50 (Human alphaherpesvirus 3 [16]) was > 150 µM. For the same compound, the CC50 [17] was > 400 µM, the MCC [18] was > 150 µM and the CC50 (Human alphaherpesvirus 3 [19]) was > 400 µM.
With `O=c1[nH]c(=O)n([C@H]2C[C@H](O)[C@]3(CO)C[C@H]23)cc1Br` the EC50 (Human alphaherpesvirus 3 [8]) was > 20 µM, the k cat [20] was 0.15 s⁻¹ and the CC50 (HFF [21]) was > 315 µM. The CC50 (HFF [22]) was > 315 µM, the CC50 (HFF [23]) was > 315 µM and the CC50 (HFF [24]) was > 315 µM. It also gave an EC50 (HFF [25]) of 10.7 µM, an EC50 (HFF [26]) of 8.19 µM and an EC50 (HFF [27]) of 0.095 µM. For the same compound, the EC50 (HFF [28]) was 0.378 µM, the EC50 (Human alphaherpesvirus 1 [3]) was 1.23 µM and the EC50 (Human alphaherpesvirus 2) was 2.2 µM. It also gave an EC50 (HFF [29]) of 36.3 µM, an EC50 (HFF [30]) of 2.01 µM and a Ki [31] of 69.8 µM. It also gave an EC50 (Homo sapiens [32]) of 1.23 µM, an EC50 (Homo sapiens [5]) of 0.095 µM and an EC50 (Homo sapiens [6]) of 2.2 µM. The EC50 (Homo sapiens [7]) was 0.378 µM, the EC50 (Homo sapiens [33]) was 36.3 µM and the EC50 (Homo sapiens [34]) was 10.7 µM. For the same compound, the EC50 (Homo sapiens [35]) was 8.19 µM, the CC50 (Homo sapiens [36]) was > 315 µM and the EC50 (Human alphaherpesvirus 3 [9]) was 0.2 µM. For the same compound, the CC50 [37] was 330 µM, the CC50 [38] was 150 µM and the MCC (Human alphaherpesvirus 3 [10]) was > 50 µM. The EC50 (Human alphaherpesvirus 3 [11]) was 0.2 µM, the EC50 (Human alphaherpesvirus 3 [12]) was 0.2 µM and the EC50 (Human alphaherpesvirus 3 [13]) was > 20 µM. For the same compound, the EC50 (Human alphaherpesvirus 3 [14]) was 4 µM, the EC50 (Human alphaherpesvirus 3 [15]) was 0.2 µM and the EC50 (Human alphaherpesvirus 3 [16]) was 4 µM. The SI [39] was > 3320, the SI [40] was >38 and the SI [41] was > 256. The SI [42] was >156, the CC50 [17] was > 200 µM and the MCC [18] was > 50 µM. For the same compound, the CC50 (Homo sapiens [43]) was > 315 µM, the CC50 (Human alphaherpesvirus 3 [19]) was > 200 µM and the EC50 (Homo sapiens [44]) was 2.01 µM. It also gave a k cat [45] of 0.15 s⁻¹.
For `O=c1[nH]c(=O)n([C@H]2C[C@H](O)[C@]3(CO)C[C@H]23)cc1I`, the EC50 (Human alphaherpesvirus 3 [8]) was > 5 µM, the k cat [20] was 0.14 s⁻¹ and the CC50 (HFF [21]) was > 275 µM. The CC50 (HFF [23]) was > 275 µM, the EC50 (Human alphaherpesvirus 1 [3]) was > 275 µM and the EC50 (Human alphaherpesvirus 2) was 9.06 µM. For the same compound, the Ki [31] was 85.8 µM, the EC50 (Homo sapiens [32]) was > 275 µM and the EC50 (Homo sapiens [6]) was 9.06 µM. For the same compound, the EC50 (Human alphaherpesvirus 3 [9]) was 0.16 µM, the CC50 [46] was > 500 µM and the CC50 [47] was 25 µM. For the same compound, the CC50 [37] was 300 µM, the CC50 [48] was 25 µM and the MCC (Human alphaherpesvirus 3 [10]) was > 5 µM. The EC50 (Human alphaherpesvirus 3 [11]) was 0.16 µM, the EC50 (Human alphaherpesvirus 3 [12]) was 0.12 µM and the EC50 (Human alphaherpesvirus 3 [13]) was > 5 µM. The EC50 (Human alphaherpesvirus 3 [14]) was 3 µM, the EC50 (Human alphaherpesvirus 3 [15]) was 0.12 µM and the EC50 (Human alphaherpesvirus 3 [16]) was 3 µM. For the same compound, the CC50 [17] was > 200 µM, the MCC [18] was > 5 µM and the CC50 (Homo sapiens [43]) was > 275 µM. For the same compound, the CC50 (Human alphaherpesvirus 3 [19]) was > 200 µM and the k cat [45] was 0.14 s⁻¹.
